Measured values reported in ChEMBL document CHEMBL4819012, “Discovery of novel 2-aryl-3-sulfonamido-pyridines (HoAns) as microtubule polymerization inhibitors with potent antitumor activities” (Eur J Med Chem, 2021).
Active and inactive are the calls of the source. No cut-off for these calls is given here.

Legend:
MCF7 = assay: Antiproliferative activity against human MCF7 cells assessed as cell viability at 10 uM measured after 72 hrs by MTS method; assay type: functional; conditions: read-out: Activity
How it was run: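 Single-concentration screen at 10 µM for 72 h. Log-phase cells plated at 5×10^3–6×10^3 per well for 24 h before dosing, five replicate wells. Viability measured by MTS: 10% MTS in fresh medium, 30 min or more at 37 °C in dark, absorbance 490 nm.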

BT-474 = assay: Antiproliferative activity against human BT-474 cells assessed as cell viability measured after 72 hrs by MTS method; assay type: functional, cell-based; conditions: BT-474, 72 h
How it was run: (§1)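 Log-phase cells plated at 5×10^3–6×10^3 per well for 24 h, then given graded compound concentrations in fresh medium for 72 h, five replicate wells. Medium replaced with medium containing 10% MTS, 30 min or more at 37 °C in dark; OD 490 nm read. IC50 by nonlinear regression; mean ± SD of at least three experiments.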

[1] = Antiproliferative activity against human HCCLM3 cells assessed as cell viability measured after 72 hrs by MTS method; assay type: functional, cell-based; conditions: HCCLM3, 72 h; how it was run: as §1
RKO = assay: Antiproliferative activity against human RKO cells assessed as cell viability measured after 72 hrs by MTS method; assay type: functional, cell-based; how it was run: as §1
SK-BR-3 = assay: Antiproliferative activity against human SK-BR-3 cells assessed as cell viability measured after 72 hrs by MTS method; assay type: functional, cell-based; conditions: SK-BR-3, 72 h; how it was run: as §1
PANC-1 = assay: Antiproliferative activity against human PANC-1 cells assessed as cell viability measured after 72 hrs by MTS method; assay type: functional, cell-based; conditions: PANC-1, 72 h; how it was run: as §1
NCI-H460 = assay: Antiproliferative activity against human NCI-H460 cells assessed as cell viability measured after 72 hrs by MTS method; assay type: functional, cell-based; conditions: NCI-H460, 72 h; how it was run: as §1
SW480 = assay: Antiproliferative activity against human SW480 cells assessed as cell viability measured after 72 hrs by MTS method; assay type: functional, cell-based; conditions: SW480, 72 h; how it was run: as §1
SW-620 = assay: Antiproliferative activity against human SW-620 cells assessed as cell viability measured after 72 hrs by MTS method; assay type: functional, cell-based; conditions: SW-620, 72 h; how it was run: as §1
PLC-PRF-5 = assay: Antiproliferative activity against human PLC-PRF-5 cells assessed as cell viability measured after 72 hrs by MTS method; assay type: functional, cell-based; conditions: PLC-PRF-5, 72 h; how it was run: as §1
A549 = assay: Antiproliferative activity against human A549 cells assessed as cell viability measured after 72 hrs by MTS method; assay type: functional, cell-based; conditions: A549, 72 h; how it was run: as §1
Tubulin (Homo sapiens) [2] = molecular target: T1, Tubulin (Homo sapiens) (UniProt P68371+Q9H4B7+P0DPH7+P68366+Q13509+Q71U36+P04350+Q3ZCM7+P07437+P68363+Q9BQE3+Q6PEY2+Q13885+Q9BVA1+Q9BUF5); assay: Inhibition of tubulin polymerization in human RKO cells assessed as morphology changed to fusiform at 1 uM measured 24 hrs by DAPI staining based immunoflourescence assay; assay type: cell-based; conditions: in the assay text read “changed to round from fusiform” for “changed to fusiform”
How it was run: (§2)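 RKO cells on coverslips (2.5×10^5 per well) incubated overnight, then treated for 24 h at 0.5 or 1 μM, DMSO, or 1 μM comparators. Fixed in cold methanol 10 min, permeabilized with 0.25% Triton X-100, blocked in 1% BSA at 4 °C overnight. Stained with anti-β-tubulin (1:100, 2 h RT) and Alexa Fluor 594 secondary (1:500, 1 h), nuclei with DAPI; imaged by fluorescence microscopy.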

Sus scrofa = species on record: Sus scrofa; assay: Inhibition of pig tubulin polymerization at 10 uM measured every minute for 60 mins by microplate reader method
How it was run: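 Kit assay with porcine tubulin (>97% pure) at 4 mg/mL in PIPES 80 mM, MgCl2 2 mM, EGTA 0.5 mM, pH 6.9, with GTP. Compound at 10 μM final (from 100 μM working solution) preincubated 5 min at 37 °C in a prewarmed plate before cold tubulin mix is added. A340 read every minute for 60 min at 37 °C.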

Tubulin (Homo sapiens) [3] = molecular target: T1, Tubulin (Homo sapiens); assay: Inhibition of tubulin polymerization in human RKO cells assessed as fragmentation of microtubule at 1 uM measured 24 hrs by DAPI staining based immunoflourescence assay; assay type: cell-based; how it was run: as §2

In the case of COc1ccc(S(=O)(=O)Nc2cccnc2-c2cccnc2)cc1, the viability at 10 µM (MCF7) is reported as greater than 70%.
COc1ccc(S(=O)(=O)Nc2cccnc2-c2ccc([N+](=O)[O-])cc2)cc1 gave an IC50 (BT-474) greater than 10 µM, an IC50 [1] of 7.6 µM and an IC50 (RKO) of 1.4 µM. For the same compound, the IC50 (SK-BR-3) was 6.31 µM, the IC50 (PANC-1) was 7.19 µM and the IC50 (NCI-H460) was greater than 10 µM. It also gave an IC50 (SW480) of 3.85 µM, an IC50 (SW-620) of 3.62 µM and an IC50 (PLC-PRF-5) of 5.3 µM. It also gave an IC50 (A549) greater than 10 µM.
For COc1ccc(S(=O)(=O)Nc2cccnc2-c2cccc(C#N)c2)cc1, the viability at 10 µM (MCF7) was greater than 70%.
With COc1ccc(S(=O)(=O)Nc2cccnc2-c2ccncc2)cc1 the viability at 10 µM (MCF7) was greater than 70%.
For COc1ccc(S(=O)(=O)N(c2cccnc2-c2ccc3c(c2)OCO3)S(=O)(=O)c2ccc(OC)cc2)cc1, the viability at 10 µM (MCF7) was greater than 70%.
In the case of COc1ccc(S(=O)(=O)Nc2cccnc2-c2c(OC)cccc2OC)cc1, the viability at 10 µM (MCF7) is reported as greater than 70%.
COc1ccc(S(=O)(=O)Nc2cccnc2-c2ccccc2OC)cc1 gave a viability at 10 µM (MCF7) greater than 70%.
For COc1ccc(S(=O)(=O)Nc2cccnc2-c2ccc(OC)c(OC)c2)cc1, the viability at 10 µM (MCF7) was greater than 70%.
Work on COc1ccc(S(=O)(=O)Nc2cccnc2-c2ccc(O)cc2)cc1 yielded a viability at 10 µM (MCF7) greater than 70%.
In the case of Cc1ccc(S(=O)(=O)Nc2cccnc2-c2ccc(C#N)c(F)c2)cc1, the IC50 [1] is reported as greater than 10 µM, the IC50 (RKO) is reported as 9.21 µM and the IC50 (PANC-1) is reported as greater than 10 µM. The viability at 10 µM (MCF7) was greater than 70%.
COc1ccc(S(=O)(=O)Nc2cccnc2-c2ccc3c(c2)OCO3)cc1 gave a viability at 10 µM (MCF7) greater than 70%.
With CC(=O)O[C@H]1C(=O)[C@@]2(C)[C@H]([C@H](OC(=O)c3ccccc3)[C@]3(O)C[C@H](OC(=O)[C@H](O)[C@@H](NC(=O)c4ccccc4)c4ccccc4)C(C)=C1C3(C)C)[C@]1(OC(C)=O)CO[C@@H]1C[C@@H]2O the inhibition (Tubulin (Homo sapiens) [2]) was “inactive”, the inhibition (Sus scrofa) was “inactive” and the inhibition (Tubulin (Homo sapiens) [3]) was “inactive”.
COc1ccc(S(=O)(=O)Nc2cccnc2-c2cccc(N)c2)cc1 showed a viability at 10 µM (MCF7) greater than 70%.
With COc1ccc(S(=O)(=O)Nc2cccnc2-c2cc(OC)ccc2OC)cc1 the viability at 10 µM (MCF7) was greater than 70%.
Compound COc1ccc(S(=O)(=O)Nc2cccnc2-c2cccc(OC)c2)cc1 has a viability at 10 µM (MCF7) greater than 70%.
In the case of N#Cc1ccc(-c2ncccc2NS(=O)(=O)c2ccccc2)cc1F, the IC50 [1] is reported as greater than 10 µM, the IC50 (RKO) is reported as greater than 10 µM and the IC50 (PANC-1) is reported as greater than 10 µM.
For COc1ccc(S(=O)(=O)N(c2cccnc2-c2cc(OC)ccc2OC)S(=O)(=O)c2ccc(OC)cc2)cc1, the viability at 10 µM (MCF7) was greater than 70%.
N#Cc1ccc(-c2ncccc2NS(=O)(=O)c2ccc(OC(F)(F)F)cc2)cc1F gave an IC50 [1] greater than 10 µM, an IC50 (RKO) greater than 10 µM and an IC50 (PANC-1) greater than 10 µM.
For N#Cc1ccc(-c2ncccc2NS(=O)(=O)c2ccc(C(F)(F)F)cc2)cc1F, the IC50 [1] was greater than 10 µM, the IC50 (RKO) was greater than 10 µM and the IC50 (PANC-1) was greater than 10 µM.
In the case of COc1ccc(S(=O)(=O)Nc2cccnc2-c2cccc3c2oc2ccccc23)cc1, the viability at 10 µM (MCF7) is reported as greater than 70%.
For COc1ccc(S(=O)(=O)Nc2cccnc2-c2ccc(C#N)cc2)cc1, the IC50 (BT-474) was 1.34 µM, the IC50 [1] was 0.747 µM and the IC50 (RKO) was 0.259 µM. It also gave an IC50 (SK-BR-3) of 0.746 µM, an IC50 (PANC-1) of 1.09 µM and an IC50 (NCI-H460) of 1.5 µM. The IC50 (SW480) was 0.204 µM, the IC50 (SW-620) was 0.607 µM and the IC50 (PLC-PRF-5) was 0.816 µM. It also gave an IC50 (A549) of 2.46 µM.
COc1ccc(S(=O)(=O)Nc2cccnc2-c2ccnnc2)cc1 gave a viability at 10 µM (MCF7) greater than 70%.
Work on COc1ccc(-c2ncccc2NS(=O)(=O)c2ccc(OC)cc2)cc1 yielded a viability at 10 µM (MCF7) greater than 70%.
Compound N#Cc1ccc(-c2ncccc2NS(=O)(=O)c2ccc3ccccc3c2)cc1F has an IC50 [1] of 8.87 µM, an IC50 (RKO) of 2.92 µM and an IC50 (PANC-1) of 10 µM.
In the case of COc1ccc(S(=O)(=O)Nc2cccnc2-c2ccc(OCc3ccccc3)cc2)cc1, the viability at 10 µM (MCF7) is reported as greater than 70%.
Work on COc1ccc(S(=O)(=O)Nc2cccnc2-c2cc(OC)c(OC)c(OC)c2)cc1 yielded a viability at 10 µM (MCF7) greater than 70%.
In the case of COc1ccc(S(=O)(=O)Nc2cccnc2-c2ccccc2)cc1, the IC50 (BT-474) is reported as greater than 10 µM, the IC50 [1] is reported as greater than 10 µM and the IC50 (RKO) is reported as 4.32 µM. For the same compound, the IC50 (SK-BR-3) was greater than 10 µM, the IC50 (PANC-1) was greater than 10 µM and the IC50 (NCI-H460) was greater than 10 µM. The IC50 (SW480) was greater than 10 µM, the IC50 (SW-620) was 7.89 µM and the IC50 (PLC-PRF-5) was greater than 10 µM. It also gave an IC50 (A549) greater than 10 µM.
For N#Cc1ccc(-c2ncccc2NS(=O)(=O)c2ccc(Br)cc2)cc1F, the IC50 [1] was greater than 10 µM, the IC50 (RKO) was greater than 10 µM and the IC50 (PANC-1) was greater than 10 µM. For the same compound, the viability at 10 µM (MCF7) was greater than 70%.
With C=CCc1ccc(O)c(-c2ccc(O)c(CC=C)c2)c1 [HONOKIOL] the viability at 10 µM (MCF7) was greater than 70%.
In the case of COc1ccc(S(=O)(=O)N(c2cccnc2-c2ccc(OC)cc2OC)S(=O)(=O)c2ccc(OC)cc2)cc1, the viability at 10 µM (MCF7) is reported as greater than 70%.
In the case of N#Cc1ccc(-c2ncccc2NS(=O)(=O)c2ccc(Cl)cc2)cc1F, the IC50 [1] is reported as greater than 10 µM, the IC50 (RKO) is reported as greater than 10 µM and the IC50 (PANC-1) is reported as greater than 10 µM. The viability at 10 µM (MCF7) was greater than 70%.
Compound COc1ccc(S(=O)(=O)Nc2cccnc2-c2cccc(OC)c2OC)cc1 has a viability at 10 µM (MCF7) greater than 70%.
Compound COc1ccc(S(=O)(=O)Nc2cccnc2-c2ccc(OC)cc2OC)cc1 has a viability at 10 µM (MCF7) greater than 70%.
For COc1ccc(S(=O)(=O)Nc2cccnc2-c2cccc([N+](=O)[O-])c2)cc1, the viability at 10 µM (MCF7) was greater than 70%.
Work on COc1ccc(S(=O)(=O)Nc2cccnc2-c2ccc(C(F)(F)F)cc2)cc1 yielded an IC50 (BT-474) greater than 10 µM, an IC50 [1] greater than 10 µM and an IC50 (RKO) of 4.05 µM. For the same compound, the IC50 (SK-BR-3) was greater than 10 µM, the IC50 (PANC-1) was greater than 10 µM and the IC50 (NCI-H460) was greater than 10 µM. It also gave an IC50 (SW480) of 9.21 µM, an IC50 (SW-620) of 6.82 µM and an IC50 (PLC-PRF-5) greater than 10 µM. For the same compound, the IC50 (A549) was greater than 10 µM.
For COc1ccc(S(=O)(=O)Nc2cccnc2-c2ccc(C#N)c(F)c2)cc1OC, the IC50 [1] was greater than 10 µM, the IC50 (RKO) was greater than 10 µM and the IC50 (PANC-1) was greater than 10 µM.
In the case of COc1ccc(S(=O)(=O)Nc2cccnc2-c2cc(OC)cc(OC)c2)cc1, the viability at 10 µM (MCF7) is reported as greater than 70%.
Compound COc1ccc(S(=O)(=O)Nc2cccnc2-c2ccc(N)cc2)cc1 has a viability at 10 µM (MCF7) greater than 70%.
COc1ccc(S(=O)(=O)N(c2cccnc2-c2cccc(OC)c2OC)S(=O)(=O)c2ccc(OC)cc2)cc1 showed a viability at 10 µM (MCF7) greater than 70%.
For COc1ccc(S(=O)(=O)Nc2cccnc2-c2ccccc2O)cc1, the viability at 10 µM (MCF7) was greater than 70%.
Compound COc1ccc(S(=O)(=O)Nc2cccnc2-c2cccc(O)c2)cc1 has a viability at 10 µM (MCF7) greater than 70%.
